Laboratory results reported in ChEMBL document CHEMBL3352384, “Synthesis and biological activity of new salicylanilide N,N-disubstituted carbamates and thiocarbamates” (Bioorg Med Chem, 2014).
≈ marks a conversion by molar mass, not a printed value.

How the values were obtained:
[1] = system: Mycobacterium tuberculosis; experiment: Antimycobacterial activity against Mycobacterium tuberculosis H37Rv 331/88 assessed as complete growth inhibition after 21 days; format: functional; conditions: H37Rv 331/88, 504 h
Outline: (§1)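 M. tuberculosis 331/88 (H37Rv) inoculum diluted 10-3, M. avium 330/88 diluted 10-5. MIC is the lowest concentration giving complete growth inhibition. Isoniazid and p-aminosalicylic acid as references. Quadruplicate, repeated twice.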

[2] = Selectivity index, ratio of IC50 for human HepG2 cells to MIC for Mycobacterium tuberculosis H37Rv; format: toxicity, cell-based; conditions: read-out: Selectivity Index
Outline: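 Selectivity index = HepG2 IC50 / MIC. HepG2 cells (passage 3–4) grown in Eagle's MEM with 10% FBS, L-glutamine and non-essential amino acids. Compounds added from DMSO, eight concentrations in triplicate, tetrazolium-reduction colorimetric read-out.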

Mycobacterium avium [3] = experiment: Antimycobacterial activity against Isoniazid, rifampicin, ofloxacin and ethambutol-resistant Mycobacterium avium 330/88 assessed as complete growth inhibition after 14 days; format: functional; conditions: 330/88, 336 h; outline: as §1
Mycobacterium avium [4] = experiment: Antimycobacterial activity against Isoniazid, rifampicin, ofloxacin and ethambutol-resistant Mycobacterium avium 330/88 assessed as complete growth inhibition after 21 days; format: functional; conditions: 330/88, 504 h; outline: as §1
Mycobacterium kansasii [5] = experiment: Antimycobacterial activity against clinical isolate Mycobacterium kansasii 6509/96 assessed as complete growth inhibition after 14 days; format: functional; conditions: 6509/96, 336 h
Outline: (§2)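 Dilutions of M. kansasii inoculum were 10-4 for strain 235/80 and 10-5 for clinical isolate 6509/96. MIC was the lowest concentration giving complete growth inhibition, run in quadruplicate and repeated twice.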

in vitro = conditions: human, HepG2 cells
Mycobacterium kansasii [6] = experiment: Antimycobacterial activity against Mycobacterium kansasii 235/80 assessed as complete growth inhibition after 14 days; format: functional; conditions: 235/80, 336 h; outline: as §2
HepG2 = experiment: Cytotoxicity against human HepG2 cells assessed as reduction in cell viability after 24 hrs by MTS assay; format: cell-based; conditions: HepG2, 24 h
Outline: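 HepG2 hepatocellular carcinoma cells (passage 3–4) were grown in Eagle's MEM with 10% FBS, 1% L-glutamine and non-essential amino acids. Compounds were added from DMSO at eight concentrations in triplicate, with 10% DMSO as the 0% viability control. Viability was read by tetrazolium salt reduction (CellTiter 96 AQueous One). IC50 is the concentration reducing viability to 50% of control.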

[7] = Inhibition of Mycobacterium tuberculosis H37Rv isocitrate lyase assessed as glyoxylate phenyl hydrazone formation at 10 uM
Mycobacterium kansasii [8] = experiment: Antimycobacterial activity against Mycobacterium kansasii 235/80 assessed as complete growth inhibition after 21 days; format: functional; conditions: 235/80, 504 h; outline: as §2
Mycobacterium kansasii [9] = experiment: Antimycobacterial activity against Mycobacterium kansasii 235/80 assessed as complete growth inhibition after 7 days; format: functional; conditions: 235/80, 168 h; outline: as §2
[10] = system: Mycobacterium tuberculosis; experiment: Antimycobacterial activity against Mycobacterium tuberculosis H37Rv 331/88 assessed as complete growth inhibition after 14 days; format: functional; conditions: H37Rv 331/88, 336 h; outline: as §1
Mycobacterium kansasii [11] = experiment: Antimycobacterial activity against clinical isolate Mycobacterium kansasii 6509/96 assessed as complete growth inhibition after 7 days; format: functional; conditions: 6509/96, 168 h; outline: as §2
Mycobacterium kansasii [12] = experiment: Antimycobacterial activity against clinical isolate Mycobacterium kansasii 6509/96 assessed as complete growth inhibition after 21 days; format: functional; conditions: 6509/96, 504 h; outline: as §2

NNC(=O)c1ccncc1 [ISONIAZID]
MIC [1]: 1 µM (≈ 0.137 µg/mL) | selectivity ratio [2]: > 250 | MIC (Mycobacterium avium [3]): > 250 µM | MIC (Mycobacterium avium [4]): > 250 µM | MIC (Mycobacterium kansasii [5]): 4 µM (≈ 0.549 µg/mL) | selectivity ratio (in vitro): ≥ 31.3 | MIC (Mycobacterium kansasii [6]): > 250 µM | IC50 (HepG2): > 250 µM | inhibition [7]: 0% | MIC (Mycobacterium kansasii [8]): > 250 µM | MIC (Mycobacterium kansasii [9]): > 250 µM | MIC [10]: 0.5 µM (≈ 0.0686 µg/mL) | MIC (Mycobacterium kansasii [11]): 2 µM (≈ 0.274 µg/mL) | MIC (Mycobacterium kansasii [12]): 4 µM (≈ 0.549 µg/mL)
